Experimental data: ChEMBL document CHEMBL1933063, “Investigation of chalcones and benzochalcones as inhibitors of breast cancer resistance protein” (Bioorg Med Chem, 2012); call rule not given here

Columns and labels:
[1] = molecular target: T1, Broad substrate specificity ATP-binding cassette transporter ABCG2 (Homo sapiens, UniProt Q9UNQ0); test: Inhibition of human BCRP expressed in MDCK2 cells assessed as Hoechst 33342 accumulation preincubated for 30 mins by fluorimetry; assay type: cell-based, MDCK-II
T1 sequence (Q9UNQ0 whole entry): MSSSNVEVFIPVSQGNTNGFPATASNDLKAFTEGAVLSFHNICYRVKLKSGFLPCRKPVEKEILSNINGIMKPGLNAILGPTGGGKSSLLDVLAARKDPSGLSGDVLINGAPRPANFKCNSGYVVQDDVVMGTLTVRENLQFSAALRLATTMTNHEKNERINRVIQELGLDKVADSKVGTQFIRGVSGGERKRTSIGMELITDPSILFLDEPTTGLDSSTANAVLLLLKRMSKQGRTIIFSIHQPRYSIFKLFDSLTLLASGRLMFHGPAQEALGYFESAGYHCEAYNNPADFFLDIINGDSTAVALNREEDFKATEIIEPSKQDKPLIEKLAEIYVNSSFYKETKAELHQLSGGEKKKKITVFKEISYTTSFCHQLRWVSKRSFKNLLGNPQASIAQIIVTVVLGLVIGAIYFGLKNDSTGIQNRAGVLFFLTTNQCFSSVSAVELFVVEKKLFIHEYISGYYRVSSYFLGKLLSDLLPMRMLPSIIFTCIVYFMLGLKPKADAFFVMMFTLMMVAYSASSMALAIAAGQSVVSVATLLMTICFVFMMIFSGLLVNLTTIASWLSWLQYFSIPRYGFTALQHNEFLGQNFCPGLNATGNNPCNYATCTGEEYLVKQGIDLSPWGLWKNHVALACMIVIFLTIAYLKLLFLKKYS
In short: (§1)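 Cells washed three times in Krebs-HEPES buffer, about 20,000 per well, preincubated with test compound at varied concentrations for 30 min at 37 °C, 5% CO2. Hoechst 33342 then added (final 1 µM). Fluorescence (ex 355, em 460 nm) read every 60 s up to 120 min at 37 °C. KHB background subtracted, 100–109 min mean plotted, four-parameter logistic fit; ≥3 independent experiments.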

[2] = molecular target: ATP-dependent translocase ABCB1 (Homo sapiens, UniProt P08183); test: Inhibition of MDR1 in human A2780adr cells assessed as calcein AM accumulation at 10 uM by fluorimetry; assay type: cell-based; details: a2780 adr
In short: (§2)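 Calcein AM accumulation in A2780adr (P-gp) or 2008 MRP1 cells. Cells washed in Krebs-HEPES buffer, about 30,000 per well, preincubated 30 min with compound at 10 µM final. Calcein AM then added. Fluorescence (ex 485, em 520 nm) read every 60 s up to 90 min at 37 °C. Expressed as percent of vehicle control; n = 3.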

[3] = molecular target: T1, Broad substrate specificity ATP-binding cassette transporter ABCG2; test: Inhibition of BCRP in human MCF7/MX cells assessed as Hoechst 33342 accumulation preincubated for 30 mins by Fluorometry; assay type: cell-based; in short: as §1
[4] = molecular target: Multidrug resistance-associated protein 1 (Homo sapiens, UniProt P33527); test: Inhibition of MRP1 overexpressed in human 2008 MRP1 cells assessed as calcein AM accumulation at 10 uM by fluorimetry; assay type: cell-based; details: human, 2008, 10 µM; in short: as §2
Sequence of Multidrug resistance-associated protein 1 (P33527 whole entry): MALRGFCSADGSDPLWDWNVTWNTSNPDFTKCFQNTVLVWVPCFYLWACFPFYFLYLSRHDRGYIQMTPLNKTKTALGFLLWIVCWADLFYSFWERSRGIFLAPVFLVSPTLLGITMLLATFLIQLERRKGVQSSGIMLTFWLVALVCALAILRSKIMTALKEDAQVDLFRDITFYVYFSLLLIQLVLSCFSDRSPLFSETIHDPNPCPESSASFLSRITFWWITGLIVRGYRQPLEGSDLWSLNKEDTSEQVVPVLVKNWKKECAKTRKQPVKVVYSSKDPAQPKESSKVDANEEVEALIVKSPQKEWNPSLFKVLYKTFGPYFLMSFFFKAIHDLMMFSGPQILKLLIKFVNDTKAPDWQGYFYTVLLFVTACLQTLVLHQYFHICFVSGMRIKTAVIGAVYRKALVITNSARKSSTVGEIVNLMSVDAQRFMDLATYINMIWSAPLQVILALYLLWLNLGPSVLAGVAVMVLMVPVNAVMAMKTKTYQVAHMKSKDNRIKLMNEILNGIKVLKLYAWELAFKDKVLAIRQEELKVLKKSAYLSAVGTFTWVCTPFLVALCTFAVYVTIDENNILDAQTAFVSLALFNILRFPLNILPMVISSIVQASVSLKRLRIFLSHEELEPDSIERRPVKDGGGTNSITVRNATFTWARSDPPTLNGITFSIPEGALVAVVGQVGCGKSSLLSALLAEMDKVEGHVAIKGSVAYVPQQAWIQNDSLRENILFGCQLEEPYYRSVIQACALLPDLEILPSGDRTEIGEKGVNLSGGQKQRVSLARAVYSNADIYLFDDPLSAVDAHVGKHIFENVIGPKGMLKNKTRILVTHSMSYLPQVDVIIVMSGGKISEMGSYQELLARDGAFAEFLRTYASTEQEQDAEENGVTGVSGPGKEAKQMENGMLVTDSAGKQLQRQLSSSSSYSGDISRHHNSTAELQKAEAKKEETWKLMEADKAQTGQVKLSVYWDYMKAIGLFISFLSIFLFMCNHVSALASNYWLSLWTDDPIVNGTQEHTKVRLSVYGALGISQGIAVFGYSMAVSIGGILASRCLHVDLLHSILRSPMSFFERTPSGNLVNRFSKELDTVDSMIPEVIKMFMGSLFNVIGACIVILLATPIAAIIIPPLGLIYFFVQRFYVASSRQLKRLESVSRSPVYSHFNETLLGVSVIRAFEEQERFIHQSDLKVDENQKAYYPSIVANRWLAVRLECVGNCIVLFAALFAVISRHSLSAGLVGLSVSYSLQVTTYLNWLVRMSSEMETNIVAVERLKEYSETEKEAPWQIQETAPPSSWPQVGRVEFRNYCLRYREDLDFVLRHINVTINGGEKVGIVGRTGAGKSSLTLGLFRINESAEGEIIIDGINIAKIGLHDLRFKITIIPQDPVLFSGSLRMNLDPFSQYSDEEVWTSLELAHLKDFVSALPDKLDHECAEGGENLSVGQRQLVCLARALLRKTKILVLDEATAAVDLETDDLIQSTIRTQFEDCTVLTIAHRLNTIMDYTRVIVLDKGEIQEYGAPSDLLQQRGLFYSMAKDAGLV

Sequence of ATP-dependent translocase ABCB1 (P08183 whole entry): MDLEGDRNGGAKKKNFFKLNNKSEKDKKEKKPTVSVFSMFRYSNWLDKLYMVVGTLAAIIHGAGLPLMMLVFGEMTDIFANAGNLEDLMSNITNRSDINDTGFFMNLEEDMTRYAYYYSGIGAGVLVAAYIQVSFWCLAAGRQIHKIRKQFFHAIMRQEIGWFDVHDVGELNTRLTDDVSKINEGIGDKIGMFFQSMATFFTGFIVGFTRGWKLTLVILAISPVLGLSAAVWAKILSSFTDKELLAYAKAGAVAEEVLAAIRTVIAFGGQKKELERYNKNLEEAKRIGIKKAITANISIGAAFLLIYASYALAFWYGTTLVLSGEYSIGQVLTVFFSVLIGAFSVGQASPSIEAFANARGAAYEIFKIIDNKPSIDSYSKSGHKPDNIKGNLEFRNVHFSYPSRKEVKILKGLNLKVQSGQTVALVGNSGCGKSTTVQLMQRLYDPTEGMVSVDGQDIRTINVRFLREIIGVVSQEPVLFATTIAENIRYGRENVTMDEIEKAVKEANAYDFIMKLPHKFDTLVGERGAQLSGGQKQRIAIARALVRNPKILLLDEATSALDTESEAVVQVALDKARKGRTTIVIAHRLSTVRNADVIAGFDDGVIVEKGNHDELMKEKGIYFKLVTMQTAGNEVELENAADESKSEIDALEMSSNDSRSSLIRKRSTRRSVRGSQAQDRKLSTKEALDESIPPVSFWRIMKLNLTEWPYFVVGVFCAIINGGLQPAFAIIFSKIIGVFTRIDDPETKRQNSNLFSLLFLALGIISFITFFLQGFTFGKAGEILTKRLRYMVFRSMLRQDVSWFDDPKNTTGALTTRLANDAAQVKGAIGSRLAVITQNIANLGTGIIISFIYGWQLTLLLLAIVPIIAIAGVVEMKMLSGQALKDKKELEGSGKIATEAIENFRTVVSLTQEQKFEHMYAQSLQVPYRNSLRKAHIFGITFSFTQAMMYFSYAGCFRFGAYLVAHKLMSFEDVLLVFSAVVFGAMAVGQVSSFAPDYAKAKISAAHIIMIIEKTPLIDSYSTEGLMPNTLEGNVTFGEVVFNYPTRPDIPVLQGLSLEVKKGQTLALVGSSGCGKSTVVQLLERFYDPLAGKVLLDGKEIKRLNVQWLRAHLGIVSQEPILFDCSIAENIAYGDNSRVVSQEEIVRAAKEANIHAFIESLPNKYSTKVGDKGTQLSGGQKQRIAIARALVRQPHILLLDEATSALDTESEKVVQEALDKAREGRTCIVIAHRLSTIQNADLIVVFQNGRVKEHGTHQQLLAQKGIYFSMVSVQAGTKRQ

SMILES	IC50 ([1]; read-out: IC50)	inhibition (INH) [2]	IC50 ([3]; read-out: IC50)	inhibition (INH) [4]	IC50 ([1]; mdck-ii)	IC50 ([3]; mcf7/mx)
O=C(/C=C/c1ccc(Cl)c(Cl)c1)c1c(O)ccc2ccccc12	7.26 µM	Active	8.78 µM	Not Active		
COc1ccc(/C=C/C(=O)c2ccc(OC)c(OC)c2)cc1OC	3.8 µM	Active	3.28 µM	Not Active		
COc1ccc(/C=C/C(=O)c2ccc(OC)cc2OC)cc1 [METOCHALCONE]	1.91 µM	Active	2.34 µM	Not Active		
O=C(/C=C/c1ccccc1)c1ccc2ccccc2c1O	9.23 µM	Active	24.3 µM	Not Active		
COc1ccc(C(=O)/C=C/c2ccc(OC)c(OC)c2)c(OC)c1	1.03 µM	Active	2.2 µM	Not Active		
O=C(/C=C/c1ccc(Cl)cc1)c1ccc2ccccc2c1O		Active		Not Active	Not Active	Not Active
O=C(/C=C/c1ccc(Cl)c(Cl)c1)c1ccc2ccccc2c1O	22.4 µM	Active	26.1 µM	Not Active		
O=C(/C=C/c1ccccc1)c1ccccc1O [2'-HYDROXYCHALCONE]		Active		Not Active	Not Active	Not Active
COc1ccc(/C=C/C(=O)c2ccc(O)cc2O)cc1OC	0.85 µM	Active	0.93 µM	Not Active		
COc1ccc(/C=C/C(=O)c2ccc(OC)c(OC)c2)cc1	1.16 µM	Active	2.19 µM	Not Active		
O=C(/C=C/c1ccc(Cl)cc1)c1c(O)ccc2ccccc12		Active		Not Active	Not Active	Not Active
COc1ccc(/C=C/C(=O)c2c(O)cc(OC)cc2OC)cc1 [FLAVOKAWAIN A]	3 µM	Active	5.83 µM	Not Active		
COc1ccc(/C=C/C(=O)c2ccccc2)cc1OC		Active		Not Active	Not Active	Not Active
COc1ccc(C(=O)/C=C/c2ccc(Cl)cc2)cc1OC	1.73 µM	Active	2.72 µM	Not Active		
COc1cccc(/C=C/C(=O)c2c(O)ccc3ccccc23)c1	1.93 µM	Active	1.93 µM	Not Active		
COc1cc(OO)ccc1C(=O)/C=C/c1ccc(Cl)c(Cl)c1		Active		Not Active	Not Active	Not Active
O=C(/C=C/c1ccccc1)c1c(O)ccc2ccccc12	2.58 µM	Active	2.77 µM	Not Active		

Results, then the molecule that gave them:

IC50 ([1]; read-out: IC50)	inhibition (INH) [2]	IC50 ([3]; read-out: IC50)	inhibition (INH) [4]	IC50 ([1]; mdck-ii)	IC50 ([3]; mcf7/mx)	SMILES
1.06 µM	Active	2.17 µM	Not Active			COc1ccc(C(=O)/C=C/c2ccc(OC)c(OC)c2)c(O)c1
7.8 µM	Active	11 µM	Not Active			COc1ccc(C(=O)/C=C/c2ccccc2Cl)cc1OC
2.2 µM	Active	4.2 µM	Not Active			COc1ccc(/C=C/C(=O)c2ccc(OC)cc2O)cc1
5.68 µM	Active	11.9 µM	Not Active			COc1cccc(/C=C/C(=O)c2ccc3ccccc3c2O)c1
10.7 µM	Active	13.5 µM	Not Active			COc1ccc(C(=O)/C=C/c2ccc(Cl)cc2)c(O)c1
9.83 µM	Active	16.9 µM	Not Active			COc1ccc(/C=C/C(=O)c2ccc3ccccc3c2O)cc1
1.94 µM	Active	2.8 µM	Not Active			COc1cccc(/C=C/C(=O)c2ccc(O)cc2O)c1
	Active		Not Active	Not Active	Not Active	COc1ccc(/C=C/C(=O)c2ccccc2O)cc1
3.32 µM	Active	6.85 µM	Not Active			COc1ccc(C(=O)/C=C/c2ccccc2Cl)c(O)c1
5.58 µM	Active	5.21 µM	Not Active			O=C(/C=C/c1ccccc1Cl)c1c(O)ccc2ccccc12
	Active		Not Active	Not Active	Not Active	O=C(/C=C/c1ccccc1Cl)c1ccc2ccccc2c1O
	Active		Not Active	Not Active	Not Active	O=C(/C=C/c1ccccc1)c1ccc(O)cc1O [2',4'-DIHYDROXYCHALCONE]
2.63 µM	Active	3.13 µM	Not Active			COc1ccc(C(=O)/C=C/c2ccccc2Cl)c(OC)c1
1.47 µM	Active	3.15 µM	Not Active			COc1cccc(/C=C/C(=O)c2ccc(OC)cc2O)c1
3.28 µM	Active	3.21 µM	Not Active			O=C(/C=C/c1ccccc1Cl)c1ccc(O)cc1O
2.82 µM	Active	5.27 µM	Not Active			COc1cc(O)c(C(=O)/C=C/c2ccccc2Cl)c(OC)c1
4.97 µM	Active	5.07 µM	Not Active			COc1ccc(/C=C/C(=O)c2ccccc2O)cc1OC
6.37 µM	Active	6.07 µM	Not Active			O=C(/C=C/c1ccc(Cl)cc1)c1ccc(O)cc1O
